Laboratory results: ChEMBL document CHEMBL4351026, “Antifungal activity, mode of action variability, and subcellular distribution of coumarin-based antifungal azoles” (Eur J Med Chem, 2019)
In brackets after ≈: the same amount, converted by molar mass. Activity calls are given as the source filed them. The rule behind the calls is not given here.

Assays:
[1] = tested on: Meyerozyma guilliermondii; test: Antifungal activity against Candida guilliermondii T-47 assessed as reduction in fungal cell growth incubated for 24 hrs by MTT based broth double dilution method; assay type: functional; conditions: T-47, 24 h
Procedure, shortened: (§1)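 Broth double-dilution in Casitone broth. Starter cultures were grown 24 or 48 h at 37 °C, 5% CO₂, diluted 1:100, and added to serial two-fold dilutions at 64 to 0.007 µg/mL. Final inoculum was 5 x 10^4 to 5 x 10^5 CFU/mL; DMSO was 0.0012–1.3%. Plates were incubated at 37 °C, 5% CO₂, then MTT was added for 2 h. MIC followed CLSI M27-A3. Triplicates, two independent experiments.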

HEK-293T [2] = test: Cytotoxicity against human HEK293T cells assessed as reduction in cell viability at 5 to 50 uM incubated for 24 hrs by XTT assay; assay type: cell-based
Procedure, shortened: (§2)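 HEK-293T were grown in DMEM with 10% FBS; HepG2 in RPMI with 15% FBS; both at 37 °C, 5% CO₂. Cells (4000 HepG2 or 7000 HEK-293T per well) were seeded on poly-D-lysine wells. After 24 h the medium was renewed and compounds added at 5–50 µM from 1 mM stocks in 10% DMSO/0.3% Tween/PBS. After 24 h more, XTT was added for 2 h at 37 °C; absorbance was read at 475 nm against 660 nm reference.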

Nakaseomyces glabratus [3] = test: Antifungal activity against Candida glabrata ATCC 66032 assessed as reduction in fungal cell growth incubated for 24 hrs by MTT based broth double dilution method; assay type: functional; conditions: ATCC 66032, 24 h; procedure, shortened: as §1
Candida albicans [4] = test: Antifungal activity against Candida albicans SN152 assessed as reduction in fungal cell growth incubated for 48 hrs by MTT based broth double dilution method; assay type: functional; conditions: SN152, 48 h; procedure, shortened: as §1
Candida parapsilosis [5] = test: Antifungal activity against Candida parapsilosis ATCC 90018 assessed as reduction in fungal cell growth incubated for 24 hrs by MTT based broth double dilution method; assay type: functional; conditions: Lodderomyces parapsilosis, ATCC 90018, 24 h; procedure, shortened: as §1
Candida dubliniensis = test: Antifungal activity against Candida dubliniensis T-99 assessed as reduction in fungal cell growth incubated for 24 hrs by MTT based broth double dilution method; assay type: functional; conditions: T-99, 24 h; procedure, shortened: as §1
Candida albicans [6] = test: Antifungal activity against Candida albicans SN152 assessed as reduction in fungal cell growth incubated for 24 hrs by MTT based broth double dilution method; assay type: functional; conditions: SN152, 24 h; procedure, shortened: as §1
Candida albicans [7] = test: Antifungal activity against Candida albicans ATCC 90028 assessed as reduction in fungal cell growth incubated for 24 hrs by MTT based broth double dilution method; assay type: functional; conditions: ATCC 90028, 24 h; procedure, shortened: as §1
Nakaseomyces glabratus [8] = test: Antifungal activity against Candida glabrata ATCC 2001 assessed as reduction in fungal cell growth incubated for 24 hrs by MTT based broth double dilution method; assay type: functional; conditions: ATCC 2001, 24 h; procedure, shortened: as §1
Nakaseomyces glabratus [9] = test: Antifungal activity against Candida glabrata 192 assessed as reduction in fungal cell growth incubated for 24 hrs by MTT based broth double dilution method; assay type: functional; conditions: Nakaseomyces glabratus, 192, 24 h; procedure, shortened: as §1
HepG2 = test: Cytotoxicity against human HepG2 cells assessed as reduction in cell viability at 5 to 50 uM incubated for 24 hrs by XTT assay; assay type: cell-based; conditions: hepg2, 24 h; procedure, shortened: as §2
Candida albicans [10] = test: Antifungal activity against Candida albicans P-87 assessed as reduction in fungal cell growth incubated for 24 hrs by MTT based broth double dilution method; assay type: functional; conditions: P-87, 24 h; procedure, shortened: as §1
[11] = (§3) Cytotoxicity against human HEK293T cells assessed as reduction in cell viability at 5 to 50 uM incubated for 24 hrs by XTT assay relative to control; assay type: cell-based, HEK-293T; conditions: HEK293T cells, read-out: INH
Procedure, shortened: (§4)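 HEK-293T cells were grown in DMEM with 10% FBS, 1% NEAA, 1% pyruvate and pen-strep-nystatin at 37 °C and 5% CO2. 7000 cells/well were seeded on poly-D-lysine-coated wells. After 24 h the medium was renewed and compounds were added at 5–50 µM from 1 mM stocks in 10% DMSO/0.3% Tween/PBS. After 24 h, XTT was added for 2 h at 37 °C, with absorbance read at 475 nm (reference 660 nm).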

Candida parapsilosis [12] = test: Antifungal activity against Candida parapsilosis ATCC 22019 assessed as reduction in fungal cell growth incubated for 24 hrs by MTT based broth double dilution method; assay type: functional; conditions: Lodderomyces parapsilosis, ATCC 22019, 24 h; procedure, shortened: as §1
Nakaseomyces glabratus [13] = test: Antifungal activity against Candida glabrata ATCC 66032 assessed as reduction in fungal cell growth incubated for 48 hrs by MTT based broth double dilution method; assay type: functional; conditions: ATCC 66032, 48 h; procedure, shortened: as §1
[14] = Cytotoxicity against human HepG2 cells assessed as reduction in cell viability at 5 to 50 uM incubated for 24 hrs by XTT assay relative to control; assay type: cell-based; conditions: read-out: INH
Procedure, shortened: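 HepG2 cells were maintained in RPMI with 15% FBS, 1% NEAA, 1% pyruvate and pen-strep-nystatin at 37 °C and 5% CO2. 4000 cells/well were plated on poly-D-lysine coating and given fresh medium after 24 h. Compounds were dosed at 5–50 µM from 1 mM stocks in 10% DMSO/0.3% Tween/PBS and incubated 24 h. Viability was read by XTT (2 h, 37 °C) at 475 nm against 660 nm.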

Cytochrome P450 3A4 = Cytochrome P450 3A4 (Homo sapiens, UniProt P08684); test: Inhibition of recombinant human CYP3A4 using Luciferin-PPXE as substrate preincubated for 10 mins followed by NADPH addition measured after 15 mins by luminometric method; assay type: ADME
Sequence of Cytochrome P450 3A4 (P08684 whole entry): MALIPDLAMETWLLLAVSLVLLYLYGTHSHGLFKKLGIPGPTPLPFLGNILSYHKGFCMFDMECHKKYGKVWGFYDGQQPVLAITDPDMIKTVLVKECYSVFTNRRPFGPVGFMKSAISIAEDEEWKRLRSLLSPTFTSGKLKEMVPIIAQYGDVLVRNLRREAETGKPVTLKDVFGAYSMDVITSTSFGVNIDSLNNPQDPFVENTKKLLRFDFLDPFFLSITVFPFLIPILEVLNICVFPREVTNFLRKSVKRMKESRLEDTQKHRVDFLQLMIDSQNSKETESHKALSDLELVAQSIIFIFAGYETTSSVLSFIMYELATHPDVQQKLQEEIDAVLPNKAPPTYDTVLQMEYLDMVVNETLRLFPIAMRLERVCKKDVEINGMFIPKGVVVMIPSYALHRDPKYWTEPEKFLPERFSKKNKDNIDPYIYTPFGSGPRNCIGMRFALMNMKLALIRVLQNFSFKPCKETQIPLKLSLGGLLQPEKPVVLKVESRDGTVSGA
Procedure, shortened: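 P450-Glo luminescent assay, Luciferin-PPXE substrate. Compound was mixed with membranes containing recombinant human CYP3A4; controls were vehicle with membranes lacking CYP3A4. After 10 min preincubation at 37 °C, NADPH regeneration reagent was added and the mixture kept 15 min at 37 °C. Luciferin detection reagent stopped the reaction; after 20 min at room temperature, luminescence was read. Duplicates.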

Nakaseomyces glabratus [15] = test: Antifungal activity against Candida glabrata 192 assessed as reduction in fungal cell growth incubated for 48 hrs by MTT based broth double dilution method; assay type: functional; conditions: Nakaseomyces glabratus, 192, 48 h; procedure, shortened: as §1
Candida albicans [16] = test: Antifungal activity against Candida albicans ATCC 90028 assessed as reduction in fungal cell growth incubated for 48 hrs by MTT based broth double dilution method; assay type: functional; conditions: ATCC 90028, 48 h; procedure, shortened: as §1
Candida albicans [17] = test: Antifungal activity against ERG11/ERG3 knocked out Candida albicans SN152 assessed as zone of inhibition at 25 ug […] by disk diffusion method; assay type: functional, organism-based
Candida albicans [18] = test: Antifungal activity against Candida albicans SN152 assessed as zone inhibition at 25 ug incubated for 24 hrs by disk diffusion method; assay type: functional, organism-based
Procedure, shortened: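 Strains were streaked on YPD agar and grown at 30 °C: 24 h for parental SN152, 48 h for the erg11ΔΔ erg3ΔΔ mutant. Colonies were suspended in PBS and adjusted to OD 0.02 (SN152) or 0.03 (mutant), then spread on Casitone plates. A 6-mm disk loaded with 25 µg compound was placed centrally. Plates were incubated at 30 °C and photographed after 24 h.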

HEK-293T [19] = test: as §3; assay type: cell-based; conditions: hek-293t, 24 h, 50 µM; procedure, shortened: as §4
[20] = Drug distribution in Candida albicans SN152 assessed as subcellular compound distribution at 10 uM incubated for 60 mins by fluorescent imaging analysis; assay type: ADME; conditions: 1 h
Procedure, shortened: (§5)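 Yeast were grown overnight at 30 °C in YPD liquid, diluted 1:10, and grown 2 h at 30 °C to log phase. Fluorescent azole was added at 10 µM final and incubated 60 min in the dark. Cells were washed once in PBS and imaged on slides in bright field and fluorescence (ex 427 nm, em 510 nm).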

[21] = Drug distribution in Candida glabrata 2001 assessed as subcellular compound distribution at 10 uM incubated for 60 mins by fluorescent imaging analysis; assay type: ADME; conditions: nakaseomyces glabratus, 1 h; procedure, shortened: as §5

| SMILES | MIC [1] | Activity (HEK-293T [2]) | MIC (Nakaseomyces glabratus [3]) | MIC (Candida albicans [4]) | MIC (Candida parapsilosis [5]) | MIC (Candida dubliniensis) | MIC (Candida albicans [6]) | MIC (Candida albicans [7]) | MIC (Nakaseomyces glabratus [8]) | MIC (Nakaseomyces glabratus [9]) | Activity (HepG2) | MIC (Candida albicans [10]) | MIC (Candida parapsilosis [12]) | MIC (Nakaseomyces glabratus [13]) | cytotoxicity at 24 h, up to 50 µM [14] | IC50 (Cytochrome P450 3A4) | MIC (Nakaseomyces glabratus [15]) | MIC (Candida albicans [16]) | inhibition zone (IZ) (Candida albicans [17]) | inhibition zone (IZ) (Candida albicans [18]) | other results |
| --- | --- | --- | --- | --- | --- | --- | --- | --- | --- | --- | --- | --- | --- | --- | --- | --- | --- | --- | --- | --- | --- |
| CCN(CC)c1ccc2cc(C(=O)NCC(O)(Cn3ccnc3)c3ccc(Cl)cc3Cl)c(=O)oc2c1 (racemic) | 0.125 µg/mL (≈ 0.236 µM) | Toxic | 4 µg/mL (≈ 7.56 µM) | 0.06 µg/mL (≈ 0.113 µM) | 0.015 µg/mL (≈ 0.0283 µM) | 0.25 µg/mL (≈ 0.472 µM) | 0.03 µg/mL (≈ 0.0567 µM) | 0.015 µg/mL (≈ 0.0283 µM) | 2 µg/mL (≈ 3.78 µM) | 0.25 µg/mL (≈ 0.472 µM) | Toxic | 0.03 µg/mL (≈ 0.0567 µM) | 0.06 µg/mL (≈ 0.113 µM) | > 64 µg/mL | < 40% | 127 nM | 1 µg/mL (≈ 1.89 µM) | 0.03 µg/mL (≈ 0.0567 µM) |  |  | cytotoxicity at 24 h, up to 50 µM [11]: < 40% |
| CCN(CC)c1ccc2cc(C(=O)NCC(O)(Cn3cncn3)c3ccc(Cl)cc3Cl)c(=O)oc2c1 (racemic) | 0.25 µg/mL (≈ 0.471 µM) | Non-Toxic | 4 µg/mL (≈ 7.54 µM) | 0.06 µg/mL (≈ 0.113 µM) | 0.06 µg/mL (≈ 0.113 µM) | 0.5 µg/mL (≈ 0.943 µM) | 0.03 µg/mL (≈ 0.0566 µM) | 0.03 µg/mL (≈ 0.0566 µM) | 16 µg/mL (≈ 30.2 µM) | 4 µg/mL (≈ 7.54 µM) | Non-Toxic | 0.03 µg/mL (≈ 0.0566 µM) | 0.5 µg/mL (≈ 0.943 µM) | > 64 µg/mL | < 40% | 351 nM | > 64 µg/mL | 0.06 µg/mL (≈ 0.113 µM) | inactive | Active | cytotoxicity at 24 h, up to 50 µM [11]: < 40% |
| C[C@@H](c1ncncc1F)[C@](O)(Cn1cncn1)c1ccc(F)cc1F [VORICONAZOLE] | 0.06 µg/mL (≈ 0.172 µM) |  | 0.5 µg/mL (≈ 1.43 µM) | 0.007 µg/mL (≈ 0.02 µM) | 0.015 µg/mL (≈ 0.0429 µM) | 0.06 µg/mL (≈ 0.172 µM) | 0.007 µg/mL (≈ 0.02 µM) | 0.007 µg/mL (≈ 0.02 µM) | 2 µg/mL (≈ 5.73 µM) | 0.125 µg/mL (≈ 0.358 µM) |  | 0.007 µg/mL (≈ 0.02 µM) | 0.03 µg/mL (≈ 0.0859 µM) | 4 µg/mL (≈ 11.5 µM) | < 40% |  | 0.25 µg/mL (≈ 0.716 µM) | 0.007 µg/mL (≈ 0.02 µM) | inactive | Active | Activity (HEK-293T [19]): < 40% |
| CCN(CC)c1ccc2cc(C(=O)NCC(O)(Cn3cncn3)c3ccc(F)cc3F)c(=O)oc2c1 (racemic) | 1 µg/mL (≈ 2.01 µM) |  | 4 µg/mL (≈ 8.04 µM) | 0.125 µg/mL (≈ 0.251 µM) | 0.125 µg/mL (≈ 0.251 µM) | 1 µg/mL (≈ 2.01 µM) | 0.03 µg/mL (≈ 0.0603 µM) | 0.06 µg/mL (≈ 0.121 µM) | 16 µg/mL (≈ 32.2 µM) | 8 µg/mL (≈ 16.1 µM) |  | 0.06 µg/mL (≈ 0.121 µM) | 1 µg/mL (≈ 2.01 µM) | > 64 µg/mL |  | 1020 nM | > 64 µg/mL | 0.125 µg/mL (≈ 0.251 µM) | inactive | Active | Drug uptake [20]: Active; Drug uptake [21]: Active |
